# Data taken from ChEMBL document CHEMBL4177770, “Discovery of MK-6169, a Potent Pan-Genotype Hepatitis C Virus NS5A Inhibitor with Optimized Activity against Common Resistance-Associated Substitutions” (J Med Chem, 2018).
# Substitutions are numbered along the chain they refer to.
# What was measured:
# [1] = MRT in Wistar Han rat at 100 mg/kg, po by LC/MS method; assay type: ADME, organism-based; settings: in vivo
# Procedure, shortened: (§1)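 Single rising oral dose study in fed male Wistar Han rats, dosed PO in 10% TWEEN at the indicated doses. Plasma was obtained by centrifuging the blood, and compound levels were determined by LC/MS.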
# [2] = Resistance ratio of EC90 for NS5A F28Y mutant in HCV genotype 2a infected in HuH7 replicon cells to EC90 for NS5A in HCV genotype 1a infected in HuH7 replicon cells; assay type: cell-based
# [3] = Resistance ratio of EC90 for NS5A L31V mutant in HCV genotype 1b infected in HuH7 replicon cells to EC90 for NS5A in HCV genotype 1a infected in HuH7 replicon cells; assay type: cell-based
# [4] = tested on: T1, Nonstructural protein 5A (Hepatitis C virus), Q5L478 [L28M,Y93H]; assay: Inhibition of NS5A L28M/Y93H double mutant in HCV genotype 1b infected in HuH7 replicon cells assessed as decrease in viral replication after 3 days by RT-PCR method; assay type: cell-based; settings: Hepatitis C virus subtype 1b
# T1 sequence (whole entry): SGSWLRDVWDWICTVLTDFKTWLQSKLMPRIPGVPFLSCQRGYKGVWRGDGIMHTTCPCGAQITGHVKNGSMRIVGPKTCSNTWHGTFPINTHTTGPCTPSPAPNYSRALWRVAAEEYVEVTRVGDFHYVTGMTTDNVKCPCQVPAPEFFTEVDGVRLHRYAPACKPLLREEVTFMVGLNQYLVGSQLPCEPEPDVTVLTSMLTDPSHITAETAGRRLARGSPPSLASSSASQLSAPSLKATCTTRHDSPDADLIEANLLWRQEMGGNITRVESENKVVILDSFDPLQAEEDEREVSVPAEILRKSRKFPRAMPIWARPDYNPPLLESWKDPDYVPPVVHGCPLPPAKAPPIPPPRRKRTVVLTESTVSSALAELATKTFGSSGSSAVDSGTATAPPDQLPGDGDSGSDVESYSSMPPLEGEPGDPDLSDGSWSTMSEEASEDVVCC
# [5] = target: T2, Nonstructural protein 5A (Hepatitis C virus) (UniProt Q5L478); assay: Inhibition of NS5A F28Y mutant in HCV genotype 2a infected in HuH7 replicon cells assessed as decrease in viral replication after 3 days by RT-PCR method; assay type: cell-based; settings: Hepatitis C virus subtype 2a
# T2 sequence (whole entry): T1 sequence (whole entry) with M28L, H93Y
# [6] = target: T2, Nonstructural protein 5A (Hepatitis C virus); assay: Inhibition of NS5A L31V mutant in HCV genotype 3a infected in HuH7 replicon cells assessed as decrease in viral replication after 3 days by RT-PCR method; assay type: cell-based; settings: Hepatitis C virus subtype 3a
# [7] = Tmax in Wistar Han rat at 100 mg/kg, po by LC/MS method; assay type: ADME, organism-based; settings: in vivo; procedure, shortened: as §1
# [8] = target: T2, Nonstructural protein 5A (Hepatitis C virus); assay: Inhibition of NS5A L31V mutant in HCV genotype 4a infected in HuH7 replicon cells assessed as decrease in viral replication after 3 days by RT-PCR method; assay type: cell-based; settings: Hepatitis C virus subtype 4a
# [9] = tested on: Nonstructural protein 5A (Hepatitis C virus), Q5L478 [UNDEFINED MUTATION]; assay: Inhibition of NS5A L31M/Y93C double mutant in HCV genotype 1a infected in HuH7 replicon cells assessed as decrease in viral replication after 3 days by RT-PCR method; assay type: cell-based; settings: Hepatitis C virus subtype 1a
# [10] = Resistance ratio of EC90 for NS5A L31M mutant in HCV genotype 2a infected in HuH7 replicon cells to EC90 for NS5A in HCV genotype 1a infected in HuH7 replicon cells; assay type: cell-based
# [11] = Resistance ratio of EC90 for NS5A L31M mutant in HCV genotype 2b infected in HuH7 replicon cells to EC90 for NS5A in HCV genotype 1a infected in HuH7 replicon cells; assay type: cell-based
# Huh-7 = assay: Cytotoxicity against human HuH7 cells assessed as effect on GAPDH mRNA levels up to 25 uM; assay type: cell-based
# Procedure, shortened: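 Huh-7 cells were exposed to compound up to a top concentration of 25 µM. Cytotoxicity was monitored as the change in GAPDH mRNA levels.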
# [12] = Resistance ratio of EC90 for NS5A L31M/Y93H double mutant in HCV genotype 1b infected in HuH7 replicon cells to EC90 for NS5A in HCV genotype 1a infected in HuH7 replicon cells; assay type: cell-based
# [13] = target: T2, Nonstructural protein 5A (Hepatitis C virus); assay: Inhibition of NS5A L31V mutant in HCV genotype 1b infected in HuH7 replicon cells assessed as decrease in viral replication after 3 days by RT-PCR method; assay type: cell-based; settings: Hepatitis C virus subtype 1b
# [14] = Resistance ratio of EC90 for NS5A A30K mutant in HCV genotype 3a infected in HuH7 replicon cells to EC90 for NS5A in HCV genotype 1a infected in HuH7 replicon cells; assay type: cell-based
# [15] = tested on: NS3 (Hepatitis C virus), A3EZJ3 [R155K,V36M]; assay: Inhibition of NS3 R155K/V36M double mutant in HCV genotype 1a infected in HuH7 replicon cells assessed as decrease in viral replication after 3 days by RT-PCR method; assay type: cell-based; settings: Hepatitis C virus subtype 1a
# [16] = Drug level in Beagle dog at 5 mg/kg, po measured at 24 hrs by LC/MS method; assay type: ADME, organism-based, Canis lupus familiaris; settings: in vivo, read-out: Drug uptake
# Procedure, shortened: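 Beagle dogs, two animals per dosing group. Oral dose was given in 10% TWEEN. Blood was collected and spun to plasma, and plasma compound levels were measured by LC/MS.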
# [17] = target: T2, Nonstructural protein 5A (Hepatitis C virus); assay: Inhibition of NS5A K24R mutant in HCV genotype 1a infected in HuH7 replicon cells assessed as decrease in viral replication after 3 days by RT-PCR method; assay type: cell-based; settings: Hepatitis C virus subtype 1a
# [18] = target: T2, Nonstructural protein 5A (Hepatitis C virus); assay: Inhibition of NS5A A30T mutant in HCV genotype 3a infected in HuH7 replicon cells assessed as decrease in viral replication after 3 days by RT-PCR method; assay type: cell-based; settings: Hepatitis C virus subtype 3a
smiles,measurement,setting,value
COC(=O)N[C@H](C(=O)N1CCC[C@H]1c1ncc(-c2cc(F)c3c(c2)O[C@@H](c2ccc(C4CC4)s2)n2c-3cc3cc(-c4cnc([C@@H]5CCCN5C(=O)[C@@H](NC(=O)OC)[C@@H]5CCOC(C)(C)C5)[nH]4)ccc32)[nH]1)C(C)C,MRT,[1],12.4 h
same,Ratio,[2],16
same,Ratio,[3],1
same,EC90,[4],65 pM
same,EC90,[5],69 pM
same,EC90,[6],3200 pM
same,Tmax,[7],2 h
same,EC90,[8],7.7 pM
same,EC90,[9],180 pM
same,Ratio,[10],6
same,Ratio,[11],4
same,Activity,Huh-7,Non-Toxic
same,Ratio,[12],45
same,EC90,[13],5.8 pM
same,Ratio,[14],4
same,EC90,[15],2.5 pM
same,concentration at 24 h,[16],29 nM
same,EC90,[17],0.34 pM
same,EC90,[18],3.6 pM
